From ChEMBL document CHEMBL4385654, “Inhibitory effects of N-(acryloyl)benzamide derivatives on tyrosinase and melanogenesis” (Bioorg Med Chem, 2019)
Active and inactive are the calls of the source. The rule behind the calls is not given here.

What was measured:
[1] = Antioxidant activity assessed as DPPH-radical scavenging activity at 1 mM incubated for 30 mins under dark condition by microplate reader based assay relative to control; assay type: functional
Outline: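 20 µL of 10 mM DMSO stock mixed with 180 µL of 0.2 mM DPPH in methanol (stated test level 1 mM). L-ascorbic acid served as the positive control. Kept 30 min in the dark, then absorbance read at 517 nm. Scavenging % = 100×(Ac−As)/Ac against the untreated control. Three independent experiments, mean ± SD.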

Mus musculus [2] = species: Mus musculus; assay: Inhibition of tyrosinase in alpha-MSH-stimulated mouse B16F10 cells at 25 uM incubated for 24 hrs by microplate reader based assay
Outline: (§1)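 B16F10 cells were seeded at 5x10^4 per well and cultured 24 h, then given 1 µM α-MSH plus agent (0–25 µM; kojic acid 25 µM; arbutin 400 µM) for 24 h. Cells were PBS-washed and lysed in 1% Triton X-100, 0.1 mM PMSF, 50 mM phosphate pH 6.8. Lysate was frozen at −80 °C, then centrifuged. 80 µL supernatant was mixed with 20 µL 10 mM L-DOPA, held 30 min at 37 °C, and OD500 read. Triplicate runs.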

Mus musculus [3] = species: Mus musculus; assay: Inhibition of tyrosinase in alpha-MSH-stimulated mouse B16F10 cells assessed as reduction in melanin levels at 25 uM incubated for 24 hrs by microplate reader based assay relative to control
Outline: (§2)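 B16F10 cells were seeded at 5x10^4 per well and cultured 24 h at 37 °C, 5% CO2. They were then co-treated with 1 µM α-MSH and test agent (0, 5, 10 or 25 µM) for 24 h, with kojic acid at 25 µM alongside. After two PBS washes, melanin was dissolved in 200 µL 1 M NaOH for 1 h and OD405 read. Triplicate runs.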

Mus musculus [4] = species: Mus musculus; assay: Inhibition of tyrosinase in alpha-MSH-stimulated mouse B16F10 cells at 400 uM incubated for 24 hrs by microplate reader based assay; outline: as §1
B16-F10 = assay: Cytotoxicity in mouse B16F10 cells assessed as reduction in cell viability up to 25 uM incubated for 24 hrs by WST-8 assay; assay type: cell-based; settings: b16-f10, 24 h
Outline: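 B16F10 murine melanoma cells were grown in DMEM with 10% FBS, penicillin and streptomycin at 37 °C and 5% CO2, seeded at 5x10^4 per well and cultured 24 h. They were then dosed at 0, 5, 10 or 25 for 24 h. WST-8 reagent was added, and OD450 was read. Viability is given as % of untreated cells; triplicate runs.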

Mus musculus [5] = species: Mus musculus; assay: Inhibition of tyrosinase in alpha-MSH-stimulated mouse B16F10 cells assessed as reduction in melanin levels at 10 uM incubated for 24 hrs by microplate reader based assay relative to control; outline: as §2
Mus musculus [6] = species: Mus musculus; assay: Inhibition of tyrosinase in alpha-MSH-stimulated mouse B16F10 cells assessed as reduction in melanin levels at 5 uM incubated for 24 hrs by microplate reader based assay relative to control; outline: as §2

For `O=C(/C=C/c1cc(Br)c(O)c(Br)c1)NC(=O)c1ccccc1`, which inhibition [1] is on record?
Its inhibition is “inactive”.

With `COc1cc(/C=C/C(=O)NC(=O)c2ccccc2)cc(OC)c1OC` as the compound, how does the inhibition [1] read?
Its inhibition is 6.9%.

With `O=C(/C=C/c1ccc(O)cc1)NC(=O)c1ccccc1` as the compound, how does the inhibition [1] read?
Its inhibition is 4.89%.

With `O=c1cc(CO)occ1O` as the compound, how does the inhibition (Mus musculus [2]) read?
The inhibition was 50.3%.

And the inhibition (Mus musculus [3])?
The inhibition was 39%.

For `OC[C@H]1O[C@@H](Oc2ccc(O)cc2)[C@H](O)[C@@H](O)[C@@H]1O`, which inhibition (Mus musculus [4]) is on record?
Its inhibition is 41.8%.

With `COc1ccc(/C=C/C(=O)NC(=O)c2ccccc2)cc1OC` as the compound, how does the inhibition [1] read?
Its inhibition is 4.82%.

Which inhibition [1] does the source give for `COc1ccc(/C=C/C(=O)NC(=O)c2ccccc2)c(OC)c1` here?
Its inhibition is 5.76%.

Which inhibition [1] does the source give for `O=C(/C=C/c1ccc(O)c(O)c1)NC(=O)c1ccccc1` here?
The inhibition was 82.9%.

What about the inhibition (Mus musculus [2]) of the same compound?
Its inhibition is 76.8%.

And the inhibition (Mus musculus [3])?
The inhibition was 61.8%.

And the Activity (B16-F10)?
The Activity was “Non-Toxic”.

What about the inhibition (Mus musculus [5]) of the same compound?
Its inhibition is 37.6%.

What about the inhibition (Mus musculus [6]) of the same compound?
Its inhibition is 21.6%.

With `O=C(/C=C/c1ccc(O)c(Br)c1)NC(=O)c1ccccc1` as the compound, how does the inhibition [1] read?
Its inhibition is 17.3%.

With `O=C1O[C@H]([C@@H](O)CO)C(O)=C1O` as the compound, how does the inhibition [1] read?
The inhibition was 84.6%.

For `COc1cc(/C=C/C(=O)NC(=O)c2ccccc2)cc(OC)c1O`, which inhibition [1] is on record?
Its inhibition is 3.76%.

For `COc1ccc(/C=C/C(=O)NC(=O)c2ccccc2)cc1O`, which inhibition [1] is on record?
The inhibition was 7.02%.

And the inhibition (Mus musculus [2])?
The inhibition was 59.7%.

And the inhibition (Mus musculus [3])?
The inhibition was 48%.

And the Activity (B16-F10)?
The Activity was “Non-Toxic”.

And the inhibition (Mus musculus [5])?
Its inhibition is 31.2%.

And the inhibition (Mus musculus [6])?
The inhibition was 9.06%.

Which inhibition [1] does the source give for `COc1ccc(/C=C/C(=O)NC(=O)c2ccccc2)cc1` here?
The inhibition was 5.61%.
